Results on three molecules are retold here after ChEMBL document CHEMBL5029176, “Targeting Oncogenic Src Homology 2 Domain-Containing Phosphatase 2 (SHP2) by Inhibiting Its Protein-Protein Interactions” (J Med Chem, 2021).

Data set [1] can be described thus: Stability in human serum assessed as degradation after 24 hrs by HPLC analysis. Conditions: read-out: Drug degradation. The format is ADME, cell-free. The method in brief:
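Peptide stock in DMSO (5 mg/mL), 20 μL added to 1 mL 25 mM HEPES pH 7.6 plus 250 μL human serum at 37 °C; aliquots taken over 24 h, quenched in ethanol on ice, centrifuged, supernatant analysed by HPLC and HPLC-MS; peptide-buffer-ethanol controls run in parallel.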

Data set [2] can be described thus: Stability in DMEM buffer after 3 days by HPLC analysis. The format is physicochemical. The settings on record: 72 h, time 3 day. In outline: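 Same set-up as serum test but in DMEM, followed 72 h at 37 °C; monitored by HPLC with 5–50% B over 20 min.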
The species entered for data set [3] is Homo sapiens. Nature of the data set: Activation of human His-tagged SHP2 A27S mutant expressed in Escherichia coli (DE3) Rosetta2 competent cells using p-nitrophenyl phosphate as substrate at 10 uM measured after 30 mins. In outline:
(§1)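 Recombinant full-length SHP2 (wild type or mutant), His-tagged, Ni-NTA then anion-exchange and gel-filtration purified; 20 pmol in 200 μL buffer with 20 mM p-nitrophenyl phosphate, basal or stimulated with bisphosphorylated BTAM peptide; 30 min at 30 °C; phosphate release read at 405 nm; three replicates.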

Data set [4] is filed under the species Homo sapiens. The experiment in a line: Activation of human His-tagged SHP2 D61H mutant expressed in Escherichia coli (DE3) Rosetta2 competent cells using p-nitrophenyl phosphate as substrate at 10 uM measured after 30 mins. In outline:
as §1

Data set [5] is filed under the species Homo sapiens. Nature of the data set: Activation of human His-tagged SHP2 E76V mutant expressed in Escherichia coli (DE3) Rosetta2 competent cells using p-nitrophenyl phosphate as substrate at 10 uM measured after 30 mins. The method in brief:
as §1

The species named for data set [6] is Homo sapiens. Nature of the data set: Activation of human His-tagged SHP2 F71I mutant expressed in Escherichia coli (DE3) Rosetta2 competent cells using p-nitrophenyl phosphate as substrate at 10 uM measured after 30 mins. The method in brief:
as §1

Data set [7] concerns T1, Tyrosine-protein phosphatase non-receptor type 11 (Homo sapiens), Q06124 [E76K].
T1 sequence (whole entry): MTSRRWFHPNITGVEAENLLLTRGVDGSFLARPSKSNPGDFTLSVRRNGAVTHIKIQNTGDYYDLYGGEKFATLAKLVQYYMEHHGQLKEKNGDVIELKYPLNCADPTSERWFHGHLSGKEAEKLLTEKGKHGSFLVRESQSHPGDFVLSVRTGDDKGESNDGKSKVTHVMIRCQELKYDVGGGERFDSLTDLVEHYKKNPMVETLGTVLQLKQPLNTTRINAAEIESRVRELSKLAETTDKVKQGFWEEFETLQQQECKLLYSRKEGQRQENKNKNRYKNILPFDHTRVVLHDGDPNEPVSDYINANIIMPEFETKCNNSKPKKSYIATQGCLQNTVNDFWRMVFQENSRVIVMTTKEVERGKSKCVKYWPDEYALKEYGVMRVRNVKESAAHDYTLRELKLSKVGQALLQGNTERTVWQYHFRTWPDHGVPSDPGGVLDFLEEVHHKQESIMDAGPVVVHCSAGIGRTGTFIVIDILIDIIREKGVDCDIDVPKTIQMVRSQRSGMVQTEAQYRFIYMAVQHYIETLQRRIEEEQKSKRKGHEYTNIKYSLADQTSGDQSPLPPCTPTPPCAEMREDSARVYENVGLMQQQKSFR
Nature of the data set: Activation of human His-tagged SHP2 E76K mutant expressed in Escherichia coli (DE3) Rosetta2 competent cells using p-nitrophenyl phosphate as substrate at 10 uM measured after 30 mins. In outline:
as §1

For data set [8], the species on record is Danio rerio. Nature of the data set: Reversal of Shp2a-D61G-induced gastrulation defect in Zebrafish assessed as reduction in major/minor axis ratios by stereomicroscopic analysis. The format is functional, organism-based. The settings on record: dose 0.3-5 µM. In outline: (§2)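 One-cell zebrafish embryos microinjected (~1 nL) with 120 ng/μL mRNA for GFP-2A-Shp2-D61G or wild-type Shp2, with or without peptide at final 0.3, 3 or 5 μM (assuming ~500 nL embryo volume); GFP-expressing embryos selected, imaged laterally at 11 hpf by stereomicroscope; ovality as long/short axis ratio; survival followed through development; non-injected embryos as control.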

For data set [9], the species on record is Danio rerio. The experiment in a line: Reversal of Shp2a-D61G-induced phenotypic defect in Zebrafish at 5 uM by stereomicroscopic analysis. Type of data set: functional, organism-based. The method in brief:
as §2

Data set [10] is filed under the species Danio rerio. Nature of the data set: Induction of phenotypic defect in Zebrafish injected with wild type Shp2a at 3 uM measured after 11 hrs post fertilization by stereomicroscopic analysis. Type of data set: organism-based. Conditions: in vivo. The method in brief: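 Wild-type Shp2 mRNA (120 ng/μL) co-injected with peptide at final 3 μM into one-cell zebrafish embryos; GFP-positive embryos imaged laterally at 11 hpf by stereomicroscope; shape scored as long/short axis ratio.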

Data set [11] is filed under the species Danio rerio. Nature of the data set: Improvement in survival of Shp2a-D61G-injected Zebrafish embryos at 0.3 to 5 uM after 11 hrs post fertilization by stereomicroscopic analysis. Type of data set: functional, organism-based. Conditions: Embryo, dose 0.3-5 µM. The method in brief: as §2
For data set [12], the species on record is Danio rerio. The experiment in a line: Improvement in survival of wild type Shp2a-injected Zebrafish embryos at 3 uM after 11 hrs post fertilization by stereomicroscopic analysis. Type of data set: functional, organism-based. The settings on record: Embryo. The method in brief: as §2
Data set [13] is described as follows: Stability in human serum assessed as degradation after 3 hrs by HPLC analysis. The format is ADME, cell-free. The settings on record: read-out: Drug degradation. The method in brief:
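Peptide DMSO stock (5 mg/mL) added to 25 mM HEPES pH 7.6 with human serum (1 mL buffer + 250 μL serum) at 37 °C; followed 24 h. Aliquots withdrawn at fixed intervals, quenched in absolute ethanol, 15 min on ice, centrifuged; supernatant analysed by HPLC and HPLC-MS. Peptide/buffer/ethanol samples run in parallel.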

SMILES strings stand for the structures. Calls of active or inactive are those of the source. The rule behind the calls is not given here. Where a SMILES comes first, the peptide text is derived from it.

With `CC[C@H](C)[C@H](NC(=O)[C@H](Cc1ccc(OP(=O)(O)O)cc1)NC(=O)[C@H](CC(N)=O)NC(=O)[C@H](CC(C)C)NC(C)=O)C(=O)N[C@@H](CC(=O)O)C(=O)N[C@@H](CC(C)C)C(=O)N[C@@H](CC(=O)O)C(=O)N[C@@H](Cc1c[nH]c2ccccc12)C(N)=O`, the metabolised at 24 h in data set [1] was less than 50%.

Regarding `CC[C@H](C)[C@H](NC(=O)[C@H](Cc1ccc(C(F)(F)P(=O)(O)O)cc1)NC(=O)[C@H](CC(N)=O)NC(=O)[C@H](CC(C)C)NC(=O)CNC(C)=O)C(=O)N[C@@H](CC(=O)O)C(=O)N[C@@H](CC(C)C)C(=O)N[C@@H](CC(=O)O)C(=O)N[C@@H](Cc1c[nH]c2ccccc12)C(N)=O`, in [1], the metabolised at 24 h was less than 50%. Also, in [2], the Stability entry is on record as “Stable”. Moreover, the outcome (in the data set listed under Homo sapiens [3]; in the data set filed under Homo sapiens [4]; in the data set listed under Homo sapiens [5]; in the data set listed under Homo sapiens [6]; in data set [7]; in the data set filed under Danio rerio [12]) was inactive. Further, the results for the Activity entry in the data set listed under Danio rerio [8], in the data set listed under Danio rerio [10] and in the data set filed under Danio rerio [11] were “Dose-Dependent Effect”, “Non-Toxic” and “Dose-Dependent Effect”, respectively. In addition, in the data set listed under Danio rerio [9], the result was Active.

As to `CC[C@H](C)[C@H](NC(=O)[C@H](C)NC(=O)[C@H](CCCCN)NC(=O)CNC(=O)[C@H](Cc1ccc(O)cc1)NC(=O)[C@H](Cc1ccc(O)cc1)NC(=O)[C@H](CCCCN)NC(=O)[C@H](Cc1ccccc1)NC(=O)[C@@H](N)Cc1c[nH]c2ccccc12)C(=O)N[C@@H](Cc1ccc(O)cc1)C(=O)O` (H-WFKYYGKAIY-OH), in [13], the metabolised at 3 h came out at 100%.
